S1P3 agonist – agonists of human S1P3 receptor; Q99500; S1P3 NFAT-BLA reporter cells, agonism, FRET ratio; relative to 1 µM S1P, basal subtracted; activation, % at 4.5 µM; 60,000 compounds, 0.1% hits; AID 373;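 active = activation above the screen-wide mean plus 3 SD, cut at about 4.5% in these data, passing the limit was not always enough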
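Material: Human S1P3 NFAT-BLA reporter CHO cells | Incubation: Overnight plating, 4 h compound 37 °C, 2 h substrate RT | Signal: FRET β-lactamase substrate fluorescence, excitation 405 nm, 460/535 nm emission ratio, background-subtracted | Compound: 4.5 µM final, single dose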
M1 agonist – agonists of M1 muscarinic receptor; CHO-M1 cells, Fluo-4 calcium fluorescence, agonist mode; stronger effect = higher value; B-score at 10 µM; 64,000 compounds, 3% hits;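 active = fluorescence rise, raw or as B-score row- and column-corrected plate score, outside the 99.7% band of its plate's samples, either direction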
S1P1 ag-PAM – S1P1 (human) agonism or agonism potentiation. 56,000 compounds, 0.57% hits. activation, % at 9.5 µM. S1P1 CRE-bla cells, forskolin, beta-lactamase FRET, potentiator mode; S1P1 agonist co-added at EC20, 2 nM; 100% = saturating reference agonist, 0% = basal. P21453;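 active = activation above a cutoff set at the mean activation of all tested compounds plus 3 SD, cut at about 54% in these data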;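 note: forskolin at 4 µM as EC80 and the EC20 agonist is SEW2871; 100% = SEW2871 at its EC100 plus forskolin at EC80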
Target sequence (P21453 whole entry, looked up): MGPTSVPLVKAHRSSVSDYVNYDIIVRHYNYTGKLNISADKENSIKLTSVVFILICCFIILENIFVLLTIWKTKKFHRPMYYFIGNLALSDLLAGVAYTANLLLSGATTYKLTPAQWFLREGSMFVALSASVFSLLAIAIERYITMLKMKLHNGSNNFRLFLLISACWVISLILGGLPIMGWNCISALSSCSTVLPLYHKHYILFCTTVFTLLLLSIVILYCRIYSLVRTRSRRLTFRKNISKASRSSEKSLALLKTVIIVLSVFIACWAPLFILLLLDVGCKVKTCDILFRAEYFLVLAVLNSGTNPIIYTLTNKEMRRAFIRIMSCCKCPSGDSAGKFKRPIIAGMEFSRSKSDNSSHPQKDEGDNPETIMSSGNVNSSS
D1 allo mod – allosteric modulators of human D1 dopamine receptor | B-score at 10 µM | HEK293 D1, CRE-luciferase, dopamine EC30 potentiation; actives deviate in either direction | AID 641 | 58,000 compounds, 5.9% hits | P21728;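 active = luminescence count or its row- and column-corrected plate score outside the 99.7% band of the plate's sample wells, on either side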
TNAP act DEA – activators of human TNAP at intermediate phosphate acceptor; activation factor at 20 µM; AID 813; P05186; 64,000 tested, under 10 active; purified TNAP, CDP-star luminescence, 100 mM DEA, 30 min; stronger effect = higher value; scale: 0 levamisole-inhibited, 1 vehicle-only enzyme;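 active = activation factor of at least 2 at 20 µM, relative to controls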
M1 antagonist – blocks the rat M1 muscarinic receptor response to acetylcholine; 64,000 compounds, 3.4% hits; CHO-M1 cells, Fluo-4 calcium, ACh EC80 antagonist mode; stronger effect = lower value; B-score at 10 µM;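 active = calcium fluorescence response, raw or row-and-column corrected B-score, differing from the plate sample mean either way at a set confidence level, mostly lower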
M1 antag confirm – confirmation of rat M1 muscarinic receptor antagonists; shares compounds with M1 antagonist; CHO-M1 cells, Fluo-4 calcium, ACh EC80 antagonism; stronger effect = lower value; calcium response (max-min fluorescence) at 10 µM; 1,700 compounds, 43% hits; AID 677;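 active = calcium response below the same-plate mean of wells given acetylcholine alone at its 80%-effect dose, minus 3 SD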;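 note: raw fluorescence intensity difference in arbitrary instrument units and not normalized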
mGluR4 antag – acts on human mGluR4 in M1 antagonist selectivity test; shares compounds with M1 antagonist; CHO-mGluR4 calcium flux, Fluo-4 fluorescence, glutamate EC80; stronger effect = lower value; fluorescence response (max-min) at 10 µM; 1,700 compounds, 0.9% hits; AID 678;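 active = fluorescence response below the plate's average for near-maximal glutamate wells, less 3 SD of those wells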;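 note: raw unnormalized fluorescence span taken in the window right after glutamate addition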
Active calls of the source: *; . = no result given. Hits are enriched below; roughly 11% of the tested compounds scored in any of these assays.

SMILES | S1P3 agonist | M1 agonist | S1P1 ag-PAM | D1 allo mod | TNAP act DEA | M1 antagonist | M1 antag confirm | mGluR4 antag
Cc1ccc(C(c2nnnn2C(C)(C)C)N(Cc2ccco2)Cc2cccs2)cc1 (stereo not given) | -2 | 6.5 | -14 | -2.2 | 1 | 0.19 | . | .
Cn1c(=O)[nH]c(=O)c2c1nc(N1CCOCC1)n2CCSc1ncccn1 | 0 | 1.3 | -22 | -0.012 | . | -0.04 | . | .
CC(=O)c1ccc(NC(=O)CCn2c(=O)oc3ccccc32)cc1 | -1 | 0.12 | -16 | -0.8 | 0.9 | 0.97 | . | .
COc1ccc(-c2[nH]c(-c3ccc(F)cc3)nc2SCC(=O)NCc2ccco2)cc1OC | 0 | 0.43 | -34 | -2.1 | 0.9 | 0.7 | . | .
OC(CN1CCCCC1)CN(c1ccccc1)c1ccccc1 (stereo not given) | -1 | 1.8 | -24 | -2.6 | 0.9 | -22* | 78* | 193
COC(=O)COC(=O)c1ccc(Oc2nc(OC)nc(N(C)C)n2)cc1 | 0 | -0.73 | -31 | -0.14 | 1 | -0.0064 | . | .
CC1CCN(CCc2nc3cc(NS(=O)(=O)c4ccc(F)cc4)ccc3n2C)CC1 | 0 | -0.1 | 8 | 0.091 | 1 | -4* | 405* | 267
Cc1csc(NC(=O)CSc2ncnc3c2cnn3-c2ccccc2Cl)n1 | -1 | 3.9 | 48 | -2.1 | 1 | -2.7* | 501 | 184
CN(C)S(=O)(=O)c1cccc(CSc2cccc[n+]2[O-])c1 | 0 | 0.77 | -12 | -0.63 | 1 | -2.2* | 666 | 184
CCc1nnc(NC(=O)CCC(=O)N2CCN(CCc3ccccc3)CC2)s1 | -1 | -0.32 | -7 | . | 0.9 | -0.078 | . | .
Cc1nnc(SCC(=O)c2cc(C)n(-c3ccc4c(c3)OCO4)c2C)s1 | -1 | 1.5 | 34 | 0.65 | 1 | -0.15 | . | .
CCOC(=O)NC(Nc1sc2c(c1C(=O)OC)CCN(C)C2)(C(F)(F)F)C(F)(F)F | -5 | 0.76 | 0 | -0.7 | 1 | -1.4* | 443 | 217
CCOCCn1c(N(C)Cc2ccccc2)nc2c1c(=O)[nH]c(=O)n2C | . | -0.098 | . | . | 0.9 | 1 | . | .
Cc1[nH]c2ccccc2c1C(c1ccccn1)N1CCC(C(N)=O)CC1 (stereo not given) | 0 | -0.59 | 12 | 0.21 | 1 | 0.45 | . | .
CC(C)(C)NC(=O)Cn1ccc(=N)c2ccccc21 | 0 | -0.05 | 7 | -0.39 | 0.9 | -2.5* | 476 | 192
CCc1ccccc1-n1c(SCC(=O)NC)nnc1-c1cccnc1 | 0 | 0.93 | -7 | -0.5 | 0.9 | -0.16 | . | .
Cc1ccc(C(=O)OCc2cn3ccccc3n2)cc1 | 0 | 0.12 | 7 | 1.8 | 1 | -0.57 | . | .
COc1cccc(C2C(C#N)=C(N)Oc3cc(C)oc(=O)c32)c1OC (stereo not given) | -1 | 0.65 | -17 | -0.66 | 0.9 | -0.43 | . | .
CN(C)C(=O)CSc1nnc(-c2cc(-c3cccs3)nc3ccccc23)o1 | -1 | 1.5 | 6 | -1.4 | 0.9 | -3.7* | 565 | 207
O=C(c1ccccc1F)N1CCN(c2cccc(C(F)(F)F)c2)CC1 | 0 | 0.028 | -6 | -0.13 | 0.9 | -2.9* | 566 | 258
O=C(c1coc2ccccc2c1=O)N1CCN(c2cccc(C(F)(F)F)c2)CC1 | . | 0.31 | . | 0.93 | 0.9 | -8.7* | 178* | 256
Cc1ccccc1N1CCN(S(=O)(=O)c2ccc3oc(=O)ccc3c2)CC1 | -1 | 0.14 | . | -0.66 | 0.9 | -3.3* | 557 | 233
N=c1c2c3c(sc2nc2n1CCC2)CCCC3 | -1 | -0.041 | -20 | -0.11 | 1 | -1.9* | 634 | 255
Cc1noc(C)c1CSc1nc2ccccc2[nH]1 | 1 | 0.68 | -5 | 0.0059 | . | -1.4* | 435* | 268
CCc1c(O)nc(SCC(=O)Nc2ccccc2OC)[nH]c1=O | -1 | 0.62 | 2 | -0.78 | 0.9 | -1* | 529 | 166
SMILES | S1P3 agonist | M1 agonist | S1P1 ag-PAM | D1 allo mod | TNAP act DEA | M1 antagonist | M1 antag confirm | mGluR4 antag
CCOC(=O)Cc1csc(NC(=O)COc2ccccc2OC)n1 | . | -1.2 | . | 0.087 | 1 | -1.7 | . | .
O=C(Nc1sc2c(c1C(=O)NC1CCCCC1)CCC2)c1ccco1 | -1 | 0.33 | 0 | 1 | 0.9 | -0.9 | . | .
CCOCC(=O)Nc1cc(-c2cn3cccnc3n2)ccc1C | . | -0.35 | . | -0.87 | 1 | 0.51 | . | .
COC(=O)CC1Oc2ccccc2N(Cc2ccccc2)C1=O (stereo not given) | -1 | -0.054 | -20 | 3.5 | 1 | -2.4* | 669 | 243
Cc1nc2c(C(=O)N3CCCC3)c[nH]n2c(=O)c1Cc1ccc(F)cc1Cl | 0 | 0.15 | -32 | -0.0073 | 0.9 | -0.029 | . | .
CCCCn1c(N2CCC(Cc3ccccc3)CC2)nc2c1c(=O)[nH]c(=O)n2C | -1 | 1.1 | -4 | . | 0.9 | 0.33 | . | .
COc1ccc(CCn2c(SCC(=O)Nc3cc(C)on3)nc3ccsc3c2=O)cc1OC | . | 2.9 | . | -0.44 | 0.9 | -1.7* | 596 | 212
C=CCc1ccc(OCCCCCN2CCOCC2)c(OC)c1 | 0 | 0.7 | 12 | 0.16 | 0.9 | -7* | 102* | 227
CCOc1cccc(-c2nnc3sc(C4CCCCC4)nn23)c1 | 7 | -0.16 | 42 | . | 0.8 | -0.92 | . | .
Cc1cccc(OCc2nnc(SCC(=O)Nc3cc(C)on3)n2C)c1 | 1 | 0.011 | -6 | -0.37 | 1 | 1.2 | . | .
CCC(=O)N1CCN(c2nc(-c3ccccc3)c3c(c2C#N)CCCC3)CC1 | . | 0.22 | . | . | 0.9 | -0.39 | . | .
CCN(CC)CCOC(=O)c1c(C)oc2ccc(O)cc12 | -1 | 0.048 | -23 | -1.6 | 1 | -3.3* | 296* | 258
Cc1ccccc1OCC(=O)OC(C)CN1CCN(C)CC1 (stereo not given) | 0 | 0.32 | 3 | -0.035 | 0.9 | -5.5* | 641 | 246
OC1(c2ccccc2)C/C(=N\n2cnnc2)C=C1c1ccccc1 (stereo not given) | 0 | 0.012 | -4 | . | 0.9 | 0.0022 | . | .
COc1ccccc1-n1c(C)nnc1SCC(N)=O | -1 | 0.2 | 0 | -0.25 | 0.9 | -4.3* | 486 | 233
Cc1oc(-c2ccc(Cl)cc2)nc1CN1CCC(C(=O)N2CCN(c3ccccn3)CC2)CC1 | -1 | 0.48 | -9 | -0.79 | 0.9 | -3.2* | 385 | 236

Bioassay records as filed in PubChem BioAssay.
